Drawing on ChEMBL document CHEMBL1649155, “Antimicrobial activity of curcumin against Helicobacter pylori isolates from India and during infections in mice” (2009), this text covers MIC and Activity for three molecules.

Converted amounts (≈) assume the structure as drawn. The source made the active and inactive calls. The calls are words filed in the database; no cut-off is given here.

Assay [1] concerns Helicobacter pylori. Kind of assay: Antimicrobial activity against Helicobacter pylori ATCC 43504 by agar dilution method. Format: functional. The procedure, abridged:
(§1)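 Agar dilution on BHI agar with 5% horse serum. Isolates were grown 3 days under microaerophilic conditions and restreaked for 24 h. Cells were suspended in PBS to OD600 0.1, and 10 μl was spotted onto agar with curcumin at final 50–5 μg/ml (DMSO stock). Plain and DMSO-containing agar served as growth controls. Plates ran 5 days at 37°C microaerophilic. MIC is the lowest concentration with no visible growth.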
On the technique in general: Agar dilution tests growth on a series of plates holding different concentrations.

For assay [2], the system named is Helicobacter pylori. Kind of assay: Antimicrobial activity against Helicobacter pylori clinical isolate by agar dilution method. It counts as functional. The procedure, abridged: as §1
Assay [3] concerns Helicobacter pylori. Description: Antimicrobial activity against Helicobacter pylori PG233 by agar dilution method. Format: functional. In a few lines:
as §1

For assay [4], the system named is Helicobacter pylori. Kind of assay: Antimicrobial activity against Helicobacter pylori PG156 by agar dilution method. Format: functional. The procedure, abridged: as §1
The test system of assay [5] is Helicobacter pylori. Kind of assay: Antimicrobial activity against Helicobacter pylori SS1 infected in C57BL/6 mouse assessed as decreased bacterial gene vacA expression at 25 mg/kg, po administered 2 weeks post infection for 7 days measured after 1 week by PCR. It counts as functional, organism-based. Also noted: dose 25 mg/kg.
Assay [6] relates to Helicobacter pylori. Kind of assay: Antimicrobial activity against Helicobacter pylori AM1 infected in C57BL/6 mouse assessed as decreased bacterial gene vacA expression at 25 mg/kg, po administered 2 weeks post infection for 7 days measured after 1 week by PCR. It counts as functional, organism-based. Also noted: dose 25 mg/kg.
Assay [7] concerns Helicobacter pylori. Description: Antimicrobial activity against Helicobacter pylori SS1 infected in C57BL/6 mouse assessed as inhibition of inflammatory cell infiltration at 25 mg/kg, po administered 2 weeks post infection for 7 days measured after 1 week. It counts as functional, organism-based. Details: dose 25 mg/kg. The procedure, abridged:
(§2)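 C57BL/6 mice were inoculated intragastrically with SS1, with PBS controls. Two weeks after the final inoculation, curcumin 25 mg/kg was fed orally for 7 consecutive days before sacrifice. Body and pyloric stomach tissue was formalin-fixed and paraffin-embedded, and 5 μm sections were stained with hematoxylin and eosin and examined at ×10 and ×20.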

Assay [8] is described as follows: Antimicrobial activity against Helicobacter pylori 26695 by agar dilution method. It counts as functional.
Assay [9] has as its system Helicobacter pylori. Kind of assay: Antimicrobial activity against Helicobacter pylori SS1 infected in C57BL/6 mouse assessed as restoration of epithelial layer of gastric tissue at 25 mg/kg, po administered 2 weeks post infection for 7 days measured after 1 week. Format: functional, organism-based. Details: dose 25 mg/kg. To be noted: Stomach. In a few lines:
as §2

The subject of assay [10] is Helicobacter pylori. Description: Antimicrobial activity against Helicobacter pylori SS1 infected in C57BL/6 mouse assessed as decrease in glandular atrophy at 25 mg/kg, po administered 2 weeks post infection for 7 days measured after 1 week. Details: dose 25 mg/kg. Format: functional, organism-based. In a few lines:
as §2

For assay [11], the system named is Helicobacter pylori. Kind of assay: Antimicrobial activity against Helicobacter pylori L1675 by agar dilution method. Format: functional. In a few lines: as §1
The test system of assay [12] is Helicobacter pylori. Kind of assay: Antimicrobial activity against Helicobacter pylori PG139 by agar dilution method. Format: functional. In a few lines: as §1
Assay [13] relates to Helicobacter pylori. Kind of assay: Antimicrobial activity against Helicobacter pylori SS1 infected in C57BL/6 mouse assessed as inhibition of disruption in submucosal and muscularis mucosal layer of gastric tissue at 25 mg/kg, po administered 2 weeks post infection for 7 days measured after 1 week. Also noted: dose 25 mg/kg. To be noted: Stomach. Format: functional, organism-based. The procedure, abridged:
as §2

In general, MIC refers to the least concentration at which growth counts as inhibited. A low value points to greater potency. Turning to `CC1(C)S[C@@H]2[C@H](NC(=O)[C@H](N)c3ccc(O)cc3)C(=O)N2[C@H]1C(=O)O` [AMOXICILLIN], the MIC against Helicobacter pylori [1] and in the assay with Helicobacter pylori [2] was 0.03 µg/mL (≈ 0.0821 µM) in each case.
With `COc1cc(/C=C/C(=O)CC(=O)/C=C/c2ccc(O)c(OC)c2)ccc1O` [CURCUMIN], the MIC worked out at 5 µg/mL (≈ 13.6 µM) with Helicobacter pylori [3]; 30 µg/mL (≈ 81.4 µM) in the assay with Helicobacter pylori [4]; 15 µg/mL (≈ 40.7 µM) against Helicobacter pylori [1]; 20 µg/mL (≈ 54.3 µM) in [8]; 5 µg/mL (≈ 13.6 µM) against Helicobacter pylori [2]; 50 µg/mL (≈ 136 µM) in the assay on Helicobacter pylori [11]. In the assay with Helicobacter pylori [12], the MIC was determined as 5 µg/mL (≈ 13.6 µM). Also, the outcome with Helicobacter pylori [5], with Helicobacter pylori [6], in the assay with Helicobacter pylori [7], with Helicobacter pylori [9], with Helicobacter pylori [10] and in the assay with Helicobacter pylori [13] was Active.
Regarding `CC[C@H]1OC(=O)[C@H](C)[C@@H](O[C@H]2C[C@@](C)(OC)[C@@H](O)[C@H](C)O2)[C@H](C)[C@@H](O[C@@H]2O[C@H](C)C[C@H](N(C)C)[C@H]2O)[C@](C)(OC)C[C@@H](C)C(=O)[C@H](C)[C@@H](O)[C@]1(C)O` [CLARITHROMYCIN], the MIC against Helicobacter pylori [1] and in the assay on Helicobacter pylori [2] was 0.02 µg/mL (≈ 0.0267 µM) in each case.
